# Activity calls are given as the source filed them. The calls are words filed in the database; no cut-off is given here.
# Experiments:
# [1] = target: T1, DNA topoisomerase 2-alpha (Homo sapiens, UniProt P11388); assay: Inhibition of recombinant human DNA topoisomerase-2alpha assessed as decrease in relaxation of supercoiled pBR322 DNA after 30 mins by ethidium bromide staining based agarose gel electrophoresis
# [2] = target: T1, DNA topoisomerase 2-alpha; assay: Poison activity at recombinant human DNA topoisomerase-2alpha assessed as linear DNA formation using supercoiled pBR322 DNA as substrate at 200 uM after 30 mins by ethidium bromide staining based agarose gel electrophoresis
# Summary of the method: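 Cleavage reactions: 200 ng pBR322, 6 U topo II, 30 mM Tris-HCl pH 7.6, 60 mM NaCl, 8 mM MgCl2, 3 mM ATP, 15 mM mercaptoethanol, drug in 10% DMSO; 37 °C, 30 min; SDS/proteinase K 60 min, 37 °C; 1% agarose in TBE with 0.1% SDS and ethidium bromide; linear DNA scored.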
# [3] = target: T1, DNA topoisomerase 2-alpha; assay: Inhibition of recombinant human DNA topoisomerase-2alpha assessed as decrease in relaxation of supercoiled pBR322 DNA at 100 uM after 30 mins by ethidium bromide staining based agarose gel electrophoresis
# Summary of the method: (§1)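 Topo II relaxation of supercoiled pBR322 (198 ng) with 1 U enzyme, 50 mM Tris-HCl pH 8, 120 mM KCl, 10 mM MgCl2, 0.5 mM ATP, 0.5 mM DTT, drug in <10% DMSO; 37 °C for 30 min; products run on 1% agarose in TAE, ethidium-stained, scanned; supercoiled DNA area quantified.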
# [4] = target: DNA topoisomerase 1 (Homo sapiens) (UniProt P11387); assay: Inhibition of human placenta DNA topoisomerase-1 assessed as decrease in relaxation of supercoiled pUC19 DNA at 200 uM after 30 mins by ethidium bromide staining based agarose gel electrophoresis
# Chain of DNA topoisomerase 1 (Homo sapiens) (P11387 whole entry): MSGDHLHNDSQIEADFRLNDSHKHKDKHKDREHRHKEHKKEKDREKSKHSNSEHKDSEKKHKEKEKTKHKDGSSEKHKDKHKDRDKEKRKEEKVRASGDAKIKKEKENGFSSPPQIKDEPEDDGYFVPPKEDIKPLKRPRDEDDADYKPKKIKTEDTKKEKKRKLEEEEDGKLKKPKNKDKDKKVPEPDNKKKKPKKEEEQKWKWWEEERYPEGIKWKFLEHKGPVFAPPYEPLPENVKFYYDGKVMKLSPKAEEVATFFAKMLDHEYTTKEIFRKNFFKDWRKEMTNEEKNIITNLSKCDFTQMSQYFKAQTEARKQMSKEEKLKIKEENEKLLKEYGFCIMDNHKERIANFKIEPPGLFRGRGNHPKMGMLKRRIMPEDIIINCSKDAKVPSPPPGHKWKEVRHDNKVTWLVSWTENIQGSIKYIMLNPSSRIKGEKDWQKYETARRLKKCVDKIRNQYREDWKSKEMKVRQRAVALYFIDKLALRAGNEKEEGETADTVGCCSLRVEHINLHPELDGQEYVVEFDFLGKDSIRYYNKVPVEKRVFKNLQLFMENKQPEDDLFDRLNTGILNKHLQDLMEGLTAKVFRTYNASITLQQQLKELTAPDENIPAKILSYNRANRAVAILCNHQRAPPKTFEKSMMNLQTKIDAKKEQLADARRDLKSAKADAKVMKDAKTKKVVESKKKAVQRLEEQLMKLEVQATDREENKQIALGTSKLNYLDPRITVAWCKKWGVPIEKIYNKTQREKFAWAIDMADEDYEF
# SF-539 = assay: Growth inhibition of human SF539 cells incubated for 48 hrs by sulforhodamine B assay; format: functional; settings: SF-539, 48 h
# NCI-H460 = assay: Growth inhibition of human NCI-H460 cells incubated for 48 hrs by sulforhodamine B assay; format: functional; settings: NCI-H460, 48 h
# OVCAR-8 = assay: Growth inhibition of human OVCAR8 cells incubated for 48 hrs by sulforhodamine B assay; format: functional; settings: OVCAR-8, 48 h
# NCI-H226 = assay: Growth inhibition of human NCI-H226 cells incubated for 48 hrs by sulforhodamine B assay; format: functional; settings: NCI-H226, 48 h
# SNB-78 = assay: Growth inhibition of human SNB78 cells incubated for 48 hrs by sulforhodamine B assay; format: functional; settings: SNB-78, 48 h
# HCC 2998 = assay: Growth inhibition of human HCC2998 cells incubated for 48 hrs by sulforhodamine B assay; format: functional; settings: HCC 2998, 48 h
# MKN-7 = assay: Growth inhibition of human MKN7 cells incubated for 48 hrs by sulforhodamine B assay; format: functional; settings: MKN-7, 48 h
# OVCAR-5 = assay: Growth inhibition of human OVCAR5 cells incubated for 48 hrs by sulforhodamine B assay; format: functional; settings: OVCAR-5, 48 h
# DMS-114 = assay: Growth inhibition of human DMS114 cells incubated for 48 hrs by sulforhodamine B assay; format: functional; settings: DMS-114, 48 h
# [5] = Growth inhibition of human […] incubated for 48 hrs by sulforhodamine B assay; format: functional
# DU-145 = assay: Growth inhibition of human DU145 cells incubated for 48 hrs by sulforhodamine B assay; format: functional; settings: DU-145, 48 h
# LOX IMVI = assay: Growth inhibition of human LOXIMVI cells incubated for 48 hrs by sulforhodamine B assay; format: functional
# SF-268 = assay: Growth inhibition of human SF268 cells incubated for 48 hrs by sulforhodamine B assay; format: functional; settings: SF-268, 48 h
# MKN-1 = assay: Growth inhibition of human MKN1 cells incubated for 48 hrs by sulforhodamine B assay; format: functional; settings: MKN-1, 48 h
# KM12 = assay: Growth inhibition of human KM12 cells incubated for 48 hrs by sulforhodamine B assay; format: functional; settings: KM12, 48 h
# HT-29 = assay: Growth inhibition of human HT-29 cells incubated for 48 hrs by sulforhodamine B assay; format: functional; settings: HT-29, 48 h
# MKN-74 = assay: Growth inhibition of human MKN74 cells incubated for 48 hrs by sulforhodamine B assay; format: functional; settings: MKN-74, 48 h
# MCF7 = assay: Growth inhibition of human MCF7 cells incubated for 48 hrs by sulforhodamine B assay; format: functional; settings: MCF7, 48 h
# [6] = Growth inhibition of human BSY1 cells incubated for 48 hrs by sulforhodamine B assay; format: functional; settings: BSY-1, 48 h
# A549 = assay: Growth inhibition of human A549 cells incubated for 48 hrs by sulforhodamine B assay; format: functional; settings: A549, 48 h
# St-4 = assay: Growth inhibition of human St-4 cells incubated for 48 hrs by sulforhodamine B assay; format: functional; settings: St-4, 48 h
# MKN-45 = assay: Growth inhibition of human MKN45 cells incubated for 48 hrs by sulforhodamine B assay; format: functional; settings: MKN-45, 48 h
# OVCAR-3 = assay: Growth inhibition of human OVCAR3 cells incubated for 48 hrs by sulforhodamine B assay; format: functional; settings: OVCAR-3, 48 h
# [7] = Growth inhibition of human HBC4 cells incubated for 48 hrs by sulforhodamine B assay; format: functional; settings: HBC4, 48 h
# ACHN = assay: Growth inhibition of human ACHN cells incubated for 48 hrs by sulforhodamine B assay; format: functional
# SNB-75 = assay: Growth inhibition of human SNB75 cells incubated for 48 hrs by sulforhodamine B assay; format: functional; settings: SNB-75, 48 h
# RXF 631 = assay: Growth inhibition of human RXF631L cells incubated for 48 hrs by sulforhodamine B assay; format: functional; settings: RXF 631, 48 h
# NCI-H522 = assay: Growth inhibition of human NCI-H522 cells incubated for 48 hrs by sulforhodamine B assay; format: functional; settings: NCI-H522, 48 h
# PC-3 = assay: Growth inhibition of human PC3 cells incubated for 48 hrs by sulforhodamine B assay; format: functional; settings: PC-3, 48 h
# OVCAR-4 = assay: Growth inhibition of human OVCAR4 cells incubated for 48 hrs by sulforhodamine B assay; format: functional; settings: OVCAR-4, 48 h
# MKN-28 = assay: Growth inhibition of human MKN28 cells incubated for 48 hrs by sulforhodamine B assay; format: functional; settings: MKN-28, 48 h
# DMS-273 = assay: Growth inhibition of human DMS273 cells incubated for 48 hrs by sulforhodamine B assay; format: functional; settings: DMS-273, 48 h
# HCT-15 = assay: Growth inhibition of human HCT15 cells incubated for 48 hrs by sulforhodamine B assay; format: functional; settings: HCT-15, 48 h
# U-251 = assay: Growth inhibition of human U251 cells incubated for 48 hrs by sulforhodamine B assay; format: functional; settings: U-251, 48 h
# NCI-H23 = assay: Growth inhibition of human NCI-H23 cells incubated for 48 hrs by sulforhodamine B assay; format: functional; settings: NCI-H23, 48 h
# [8] = Growth inhibition of human HBC5 cells incubated for 48 hrs by sulforhodamine B assay; format: functional; settings: HBC5, 48 h
# HCT-116 = assay: Growth inhibition of human HCT116 cells incubated for 48 hrs by sulforhodamine B assay; format: functional; settings: HCT-116, 48 h
# SK-OV-3 = assay: Growth inhibition of human SKOV3 cells incubated for 48 hrs by sulforhodamine B assay; format: functional; settings: SK-OV-3, 48 h
# SF-295 = assay: Growth inhibition of human SF295 cells incubated for 48 hrs by sulforhodamine B assay; format: functional; settings: SF-295, 48 h
# [9] = target: T1, DNA topoisomerase 2-alpha; assay: Inhibition of recombinant human DNA topoisomerase-2alpha assessed as decrease in relaxation of supercoiled pBR322 DNA at […] after 30 mins by ethidium bromide staining based agarose gel electrophoresis relative to control; summary of the method: as §1
# [10] = target: T1, DNA topoisomerase 2-alpha; assay: Inhibition of recombinant human DNA topoisomerase-2alpha assessed as decrease in relaxation of supercoiled pBR322 DNA at 200 uM after 30 mins by ethidium bromide staining based agarose gel electrophoresis relative to control; summary of the method: as §1
# T1 sequence (P11388 whole entry): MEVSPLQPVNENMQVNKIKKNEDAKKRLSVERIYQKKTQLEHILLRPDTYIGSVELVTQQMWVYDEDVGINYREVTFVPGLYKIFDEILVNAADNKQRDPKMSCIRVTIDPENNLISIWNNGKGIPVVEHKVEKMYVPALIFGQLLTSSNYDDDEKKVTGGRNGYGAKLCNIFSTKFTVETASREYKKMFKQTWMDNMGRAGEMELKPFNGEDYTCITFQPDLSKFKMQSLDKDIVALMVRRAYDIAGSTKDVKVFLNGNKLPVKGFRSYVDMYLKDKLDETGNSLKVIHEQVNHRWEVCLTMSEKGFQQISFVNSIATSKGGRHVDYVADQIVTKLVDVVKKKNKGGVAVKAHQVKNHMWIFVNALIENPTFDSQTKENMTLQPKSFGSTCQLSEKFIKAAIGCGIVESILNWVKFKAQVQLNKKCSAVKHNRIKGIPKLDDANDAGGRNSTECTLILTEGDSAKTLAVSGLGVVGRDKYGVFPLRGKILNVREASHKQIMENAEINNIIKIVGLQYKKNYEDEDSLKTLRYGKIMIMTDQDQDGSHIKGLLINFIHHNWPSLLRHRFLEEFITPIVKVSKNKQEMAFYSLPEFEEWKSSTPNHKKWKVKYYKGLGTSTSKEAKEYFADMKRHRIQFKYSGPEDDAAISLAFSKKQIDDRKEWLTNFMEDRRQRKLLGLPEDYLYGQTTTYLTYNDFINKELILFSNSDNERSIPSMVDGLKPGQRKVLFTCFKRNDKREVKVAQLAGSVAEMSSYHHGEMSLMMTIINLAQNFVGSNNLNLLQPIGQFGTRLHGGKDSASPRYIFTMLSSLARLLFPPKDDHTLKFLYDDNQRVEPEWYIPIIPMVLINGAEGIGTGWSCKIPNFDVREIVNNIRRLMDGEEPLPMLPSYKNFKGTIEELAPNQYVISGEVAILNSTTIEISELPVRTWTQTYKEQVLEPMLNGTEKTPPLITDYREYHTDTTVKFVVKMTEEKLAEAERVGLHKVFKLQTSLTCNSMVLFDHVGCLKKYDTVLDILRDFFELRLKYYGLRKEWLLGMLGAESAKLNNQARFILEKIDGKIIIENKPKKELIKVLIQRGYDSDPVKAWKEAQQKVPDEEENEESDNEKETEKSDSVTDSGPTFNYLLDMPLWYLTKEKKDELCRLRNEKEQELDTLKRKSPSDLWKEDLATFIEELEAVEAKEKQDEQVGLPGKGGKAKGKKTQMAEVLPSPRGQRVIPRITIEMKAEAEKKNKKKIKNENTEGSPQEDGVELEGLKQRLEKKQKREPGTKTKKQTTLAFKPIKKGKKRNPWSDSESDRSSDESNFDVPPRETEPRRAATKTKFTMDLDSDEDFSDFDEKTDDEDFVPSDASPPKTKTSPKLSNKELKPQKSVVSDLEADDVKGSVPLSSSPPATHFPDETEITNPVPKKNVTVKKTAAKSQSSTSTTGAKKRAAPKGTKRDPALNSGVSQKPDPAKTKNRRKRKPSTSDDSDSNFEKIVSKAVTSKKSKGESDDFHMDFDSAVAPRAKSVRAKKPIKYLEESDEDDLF
structure (smiles),measurement,setting,value
Cc1cn([C@H]2C[C@H](Cc3ccc(O)c(O)c3)[C@@H](CO)O2)c(=O)[nH]c1=O,IC50,[1],176 µM
same,inhibition,[1],Dose-dependent effect
same,Activity,[2],inactive
same,inhibition,[3],inactive
same,inhibition,[4],inactive
COc1ccc(C2([C@H]3C[C@H](n4cc(C)c(=O)[nH]c4=O)O[C@@H]3CO[Si](C)(C)C(C)(C)C)SCCCS2)cc1OC,GI50,SF-539,2.19 µM
same,GI50,NCI-H460,3.63 µM
same,GI50,OVCAR-8,3.89 µM
same,GI50,NCI-H226,2 µM
same,GI50,SNB-78,5.5 µM
same,GI50,HCC 2998,3.31 µM
same,GI50,MKN-7,2.29 µM
same,GI50,OVCAR-5,2.88 µM
same,GI50,DMS-114,3.31 µM
same,IC50,[1],8.1 µM
same,GI50,[5],3.47 µM
same,GI50,DU-145,3.72 µM
same,GI50,LOX IMVI,3.24 µM
same,GI50,SF-268,6.46 µM
same,GI50,MKN-1,2.29 µM
same,GI50,KM12,4.07 µM
same,GI50,HT-29,3.89 µM
same,GI50,MKN-74,3.24 µM
same,GI50,MCF7,3.31 µM
same,GI50,[6],1.82 µM
same,GI50,A549,4.68 µM
same,GI50,St-4,4.47 µM
same,GI50,MKN-45,3.31 µM
same,GI50,OVCAR-3,3.72 µM
same,GI50,[7],3.8 µM
same,GI50,ACHN,2.51 µM
same,GI50,SNB-75,10 µM
same,GI50,RXF 631,4.57 µM
same,GI50,NCI-H522,2.69 µM
same,GI50,PC-3,2.29 µM
same,GI50,OVCAR-4,2.88 µM
same,GI50,MKN-28,3.31 µM
same,GI50,DMS-273,3.8 µM
same,GI50,HCT-15,4.07 µM
same,GI50,U-251,3.8 µM
same,GI50,NCI-H23,3.72 µM
same,GI50,[8],2.51 µM
same,inhibition,[4],inactive
same,GI50,HCT-116,3.63 µM
same,GI50,SK-OV-3,5.25 µM
same,GI50,SF-295,3.72 µM
COc1ccc(C[C@H]2CC(=O)O[C@@H]2CO)cc1OC,inhibition,[9],inactive
COc1ccc(C[C@H]2C[C@H](n3cc(C)c(=O)[nH]c3=O)O[C@@H]2CO[Si](C)(C)C(C)(C)C)cc1OC,IC50,[1],99.1 µM
COc1ccc(C2([C@H]3CC(=O)O[C@@H]3CO)SCCCS2)cc1OC,inhibition,[9],19.8%
same,IC50,[1],> 200 µM
COc1ccc(C2([C@H]3C[C@H](n4cc(C)c(=O)[nH]c4=O)O[C@@H]3CO)SCCCS2)cc1OC,IC50,[1],64.5 µM
COc1cc([C@@H]2c3cc4c(cc3[C@@H](O[C@@H]3O[C@@H]5CO[C@@H](C)O[C@H]5[C@H](O)[C@H]3O)[C@H]3COC(=O)[C@H]23)OCO4)cc(OC)c1O,Activity,[2],Active
COc1ccc(C[C@H]2C[C@@H](n3cc(C)c(=O)[nH]c3=O)O[C@@H]2CO[Si](C)(C)C(C)(C)C)cc1OC,IC50,[1],89.2 µM
COc1ccc(C[C@H]2C[C@H](n3cc(C)c(=O)[nH]c3=O)O[C@@H]2CO)cc1OC,inhibition,[9],23.7%
same,IC50,[1],> 200 µM
same,inhibition,[10],inactive
COc1ccc(C2([C@H]3CC(=O)O[C@@H]3CO[Si](C)(C)C(C)(C)C)SCCCS2)cc1OC,IC50,[1],55.7 µM
COc1ccc(C[C@H]2CC(=O)O[C@@H]2CO[Si](C)(C)C(C)(C)C)cc1OC,IC50,[1],137 µM
Cc1cn([C@H]2C[C@H](CC3=CC(=O)C(=O)C=C3)[C@@H](CO[Si](C)(C)C(C)(C)C)O2)c(=O)[nH]c1=O,IC50,[1],2.43 µM
COc1ccc(C[C@H]2C[C@@H](n3cc(C)c(=O)[nH]c3=O)O[C@@H]2CO)cc1OC,inhibition,[9],inactive
Cc1cn([C@H]2C[C@H](Cc3ccc(O)c(O)c3)[C@@H](CO[Si](C)(C)C(C)(C)C)O2)c(=O)[nH]c1=O,IC50,[1],35.2 µM
COc1ccc(C2([C@H]3C[C@@H](n4cc(C)c(=O)[nH]c4=O)O[C@@H]3CO[Si](C)(C)C(C)(C)C)SCCCS2)cc1OC,GI50,SF-539,14.1 µM
same,GI50,NCI-H460,5.62 µM
same,GI50,OVCAR-8,8.32 µM
same,GI50,NCI-H226,3.39 µM
same,GI50,SNB-78,12.9 µM
same,GI50,HCC 2998,12.9 µM
same,GI50,MKN-7,3.02 µM
same,GI50,OVCAR-5,12.9 µM
same,GI50,DMS-114,5.62 µM
same,IC50,[1],18.5 µM
same,GI50,[5],11 µM
same,GI50,DU-145,12 µM
same,GI50,LOX IMVI,8.13 µM
same,GI50,SF-268,12.9 µM
same,GI50,MKN-1,5.01 µM
same,GI50,KM12,11 µM
same,GI50,HT-29,6.17 µM
same,GI50,MKN-74,4.27 µM
same,GI50,MCF7,4.37 µM
same,GI50,[6],3.31 µM
same,GI50,A549,5.37 µM
same,GI50,St-4,12 µM
same,GI50,MKN-45,8.32 µM
same,GI50,OVCAR-3,11 µM
same,GI50,[7],5.01 µM
same,GI50,ACHN,6.76 µM
same,GI50,SNB-75,17 µM
same,GI50,RXF 631,17 µM
same,GI50,NCI-H522,5.62 µM
same,GI50,PC-3,3.63 µM
same,GI50,OVCAR-4,4.9 µM
same,GI50,MKN-28,4.9 µM
same,GI50,DMS-273,4.57 µM
same,GI50,HCT-15,9.12 µM
same,GI50,U-251,7.41 µM
same,GI50,NCI-H23,11 µM
same,GI50,[8],5.75 µM
same,GI50,HCT-116,5.75 µM
same,GI50,SK-OV-3,17 µM
same,GI50,SF-295,8.32 µM
